Data as given in ChEMBL document CHEMBL5036324 (J Med Chem, 2021).
Calls of active or inactive are those of the source. The calls are words filed in the database; no cut-off is given here.

How the values were obtained:
[1] = Toxicity in BALB/c mouse implanted with mouse CT26 cells assessed as decrease in body weight at 1.2 g, ip administered on day 4 in combination with anti-PD-1 antibodies measured after 4 days; format: organism-based; settings: in vivo, 96 h, time 4 day
Procedure, shortened: (§1)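 CT26 subcutaneous tumor-bearing BALB/c mice (n = 5) were treated from 100 mm³ tumor volume. TLR7/8 agonist was given ip once weekly, alone or with anti-PD-1 antibody (200 μg ip, twice weekly). Body weight was tracked over the treatment period and reported as mean ± SEM.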

[2] = target: T1, TLR7 and TLR8 (Homo sapiens) (UniProt Q9NYK1+Q9NR97); assay: Agonist activity at human TLR7/8 expressed in human PBMC cells assessed as induction of IL-10 production by measuring concentration required to induce maximal response incubated for 12 hrs by multiplexed immunoassay; format: cell-based; settings: filed as agonist
T1 sequence (Q9NR97 whole entry, looked up): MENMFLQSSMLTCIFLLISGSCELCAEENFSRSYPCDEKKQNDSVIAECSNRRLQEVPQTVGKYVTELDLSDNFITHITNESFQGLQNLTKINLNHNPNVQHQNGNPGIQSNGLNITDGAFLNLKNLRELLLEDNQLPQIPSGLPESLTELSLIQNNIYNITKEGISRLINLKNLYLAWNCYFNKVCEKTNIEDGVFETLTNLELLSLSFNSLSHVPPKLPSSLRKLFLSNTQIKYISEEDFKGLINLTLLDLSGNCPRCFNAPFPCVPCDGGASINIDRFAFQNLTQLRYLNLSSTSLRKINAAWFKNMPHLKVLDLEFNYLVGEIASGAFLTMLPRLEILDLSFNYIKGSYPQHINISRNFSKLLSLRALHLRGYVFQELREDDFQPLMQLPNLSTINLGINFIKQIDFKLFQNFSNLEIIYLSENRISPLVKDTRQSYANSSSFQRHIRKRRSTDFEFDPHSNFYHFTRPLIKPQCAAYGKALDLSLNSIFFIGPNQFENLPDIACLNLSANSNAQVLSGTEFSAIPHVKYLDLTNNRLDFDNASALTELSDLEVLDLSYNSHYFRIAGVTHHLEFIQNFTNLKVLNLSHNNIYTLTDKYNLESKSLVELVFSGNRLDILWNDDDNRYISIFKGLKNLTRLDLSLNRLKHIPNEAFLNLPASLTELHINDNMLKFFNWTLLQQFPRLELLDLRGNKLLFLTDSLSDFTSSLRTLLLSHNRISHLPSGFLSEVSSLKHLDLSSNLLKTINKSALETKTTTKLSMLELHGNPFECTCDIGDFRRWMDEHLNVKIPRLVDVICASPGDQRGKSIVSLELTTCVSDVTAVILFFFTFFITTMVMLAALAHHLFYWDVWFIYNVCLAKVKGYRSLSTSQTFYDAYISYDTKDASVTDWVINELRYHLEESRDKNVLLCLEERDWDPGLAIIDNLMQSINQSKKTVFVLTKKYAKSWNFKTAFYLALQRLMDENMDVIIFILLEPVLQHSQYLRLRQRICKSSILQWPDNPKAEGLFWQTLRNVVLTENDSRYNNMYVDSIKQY
T1 sequence (Q9NYK1 whole entry, looked up): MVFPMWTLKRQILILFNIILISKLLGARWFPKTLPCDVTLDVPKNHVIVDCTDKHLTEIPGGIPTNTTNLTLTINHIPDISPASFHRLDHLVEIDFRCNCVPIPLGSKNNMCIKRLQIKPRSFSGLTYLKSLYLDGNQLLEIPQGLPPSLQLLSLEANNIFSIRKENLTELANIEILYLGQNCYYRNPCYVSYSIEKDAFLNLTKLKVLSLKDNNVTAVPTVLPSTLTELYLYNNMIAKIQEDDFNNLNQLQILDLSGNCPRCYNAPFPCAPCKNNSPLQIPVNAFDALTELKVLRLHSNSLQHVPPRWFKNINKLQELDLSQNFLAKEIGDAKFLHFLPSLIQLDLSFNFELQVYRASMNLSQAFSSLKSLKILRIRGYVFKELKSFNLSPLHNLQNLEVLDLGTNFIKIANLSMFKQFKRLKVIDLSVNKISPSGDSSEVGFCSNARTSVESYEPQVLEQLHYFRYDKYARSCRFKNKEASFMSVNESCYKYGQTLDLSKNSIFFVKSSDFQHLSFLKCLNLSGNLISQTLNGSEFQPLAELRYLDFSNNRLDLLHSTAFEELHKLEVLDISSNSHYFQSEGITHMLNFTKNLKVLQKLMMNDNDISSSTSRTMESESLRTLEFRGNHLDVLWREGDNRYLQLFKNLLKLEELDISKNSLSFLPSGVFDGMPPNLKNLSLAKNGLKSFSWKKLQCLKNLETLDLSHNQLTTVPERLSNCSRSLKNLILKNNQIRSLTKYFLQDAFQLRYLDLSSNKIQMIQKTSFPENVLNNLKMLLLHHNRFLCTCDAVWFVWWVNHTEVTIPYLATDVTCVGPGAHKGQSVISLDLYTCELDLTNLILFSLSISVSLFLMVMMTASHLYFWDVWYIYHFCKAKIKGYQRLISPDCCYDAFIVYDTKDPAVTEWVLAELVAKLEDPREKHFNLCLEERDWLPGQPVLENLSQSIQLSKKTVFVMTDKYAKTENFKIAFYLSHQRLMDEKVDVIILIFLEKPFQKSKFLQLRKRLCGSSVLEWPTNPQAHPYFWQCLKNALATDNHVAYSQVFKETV
Procedure, shortened: (§2)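 Healthy-volunteer PBMCs from a single donor were isolated by Ficoll−Hypaque gradient and plated at 2.0 × 10⁶ cells/mL. They were stimulated for 12 h with escalating compound concentrations. Supernatants were assayed in duplicate on a 41-analyte magnetic bead cytokine/chemokine panel read by Luminex. EC_max is the concentration giving maximal cytokine induction.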

CT26 [3] = assay: Antitumor immunity against mouse CT26 cells implanted in BALB/c mouse assessed as increase in infiltration of CD4+ TH1 cells at 25 ug, ip administered once a week with anti-PD-1 antibody for 23 days by flow cytometry analysis; format: functional, organism-based; settings: dose 25.0 µg, time 23.0 day
Procedure, shortened: (§3)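 CT26-bearing BALB/c mice (n = 5) were treated ip once weekly with agonist, alone or with anti-PD-1 (200 μg, twice weekly). Tumours were harvested 23 days after implantation, enzymatically and mechanically dissociated into single cells, and stained for surface markers plus intracellular FoxP3 after fixation/permeabilisation. Cells were gated within CD45⁺ for CD11c⁺ DCs, CD11b⁺F4/80⁺MHCII⁺ (M1), CD206⁺ (M2), CD3/CD4/CD8, and CD4⁺CD25⁺FoxP3⁺ Treg, then analysed by flow cytometry.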

CT26 [4] = assay: Antitumor immunity against mouse CT26 cells implanted in BALB/c mouse assessed as increase in Teff/Treg ratio at 25 ug, ip administered once a week for 23 days by flow cytometry analysis; format: functional, organism-based; settings: dose 25.0 µg, time 23.0 day; procedure, shortened: as §3
CT26 [5] = assay: Synergistic antitumor activity against mouse CT26 cells implanted in BALB/c mouse assessed as reduction in tumor size at 25 ug, ip administered once a week in presence of anti-PD-1 antibodies and measured every 3 days for 23 days; format: functional, organism-based; settings: dose 25.0 µg, time 23.0 day
[6] = target: T1, TLR7 and TLR8 (Homo sapiens); assay: Agonist activity at human TLR7/8 expressed in human PBMC cells assessed as induction of IL-6 production by measuring concentration required to induce maximal response incubated for 12 hrs by multiplexed immunoassay; format: cell-based; settings: filed as agonist; procedure, shortened: as §2
CT26 [7] = assay: Antitumor immunity against mouse CT26 cells implanted in BALB/c mouse assessed as increase in infiltration of CD4+ TH1 cells at 25 ug, ip administered once a week for 23 days by flow cytometry analysis; format: functional, organism-based; settings: dose 25.0 µg, time 23.0 day; procedure, shortened: as §3
[8] = target: T1, TLR7 and TLR8 (Homo sapiens); assay: Agonist activity at human TLR7/8 expressed in human PBMC cells assessed as induction of IL-8 production by measuring concentration required to induce maximal response incubated for 12 hrs by multiplexed immunoassay; format: cell-based; settings: filed as agonist; procedure, shortened: as §2
[9] = target: T1, TLR7 and TLR8 (Homo sapiens); assay: Agonist activity at human TLR7/8 expressed in human PBMC cells assessed as induction of MIP-1alpha production by measuring concentration required to induce maximal response incubated for 12 hrs by multiplexed immunoassay; format: cell-based; settings: filed as agonist; procedure, shortened: as §2
CT26 [10] = assay: Antitumor activity against mouse CT26 cells implanted in BALB/c mouse assessed as tumor growth inhibition at 25 ug, ip administered once a week and measured every 3 days for 23 days relative to control; format: functional; settings: dose 25 µg; time 23 day
Procedure, shortened: (§4)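 Subcutaneous CT26 tumours were grown in BALB/c mice, with cells cultured in DMEM/10% FBS. At a mean tumour size of 100 mm³, mice were randomised (n = 5/group). Agonist was given ip once weekly; anti-PD-1 or IgG isotype was given ip at 200 μg twice weekly. Tumour volume (V = 1/2ab²) was measured every 3 days. Mice were euthanised at 2000 mm³.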

[11] = Subacute toxicity in BALB/c mouse assessed as body weight loss at 2.19 g, ip administered as single dose; format: organism-based; settings: in vivo
Procedure, shortened: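 Subacute study in BALB/c mice, with treated and control groups. Body weight was recorded every day. Spleens were weighed and photographed, and tissues were examined by H&E staining.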

[12] = target: T1, TLR7 and TLR8 (Homo sapiens); assay: Agonist activity at human TLR7/8 expressed in human PBMC cells assessed as induction of IL-1beta production by measuring concentration required to induce maximal response incubated for 12 hrs by multiplexed immunoassay; format: cell-based; settings: filed as agonist; procedure, shortened: as §2
CT26 [13] = assay: Antitumor immunity against mouse CT26 cells implanted in BALB/c mouse assessed as increase in M1 to M2 like TAM ratio at 25 ug, ip administered once a week with anti-PD-1 antibodies for 23 days by flow cytometry analysis; format: functional, organism-based; settings: dose 25.0 µg, time 23.0 day; procedure, shortened: as §3
CT26 [14] = assay: Antitumor activity against mouse CT26 cells implanted in BALB/c mouse assessed as reduction in tumor size at 25 ug, ip administered once a week in presence of anti-PD-1 antibodies and measured every 3 days for 23 days; format: functional, organism-based; settings: dose 25.0 µg, time 23.0 day; procedure, shortened: as §4
CT26 [15] = assay: Antitumor immunity against mouse CT26 cells implanted in BALB/c mouse assessed as increase in M1 to M2 like TAM ratio at 25 ug, ip administered once a week for 23 days by flow cytometry analysis; format: functional, organism-based; settings: dose 25.0 µg, time 23.0 day; procedure, shortened: as §3
[16] = target: T1, TLR7 and TLR8 (Homo sapiens); assay: Agonist activity at human TLR7/8 expressed in human PBMC cells assessed as induction of IL-1beta production at 0.1 to 32 ug/ml incubated for 12 hrs by multiplexed immunoassay; format: cell-based; settings: filed as agonist, dose 0.1-32 µg/ml; procedure, shortened: as §2
[17] = target: T1, TLR7 and TLR8 (Homo sapiens); assay: Agonist activity at human TLR7/8 expressed in human PBMC cells assessed as induction of IL-6 production at 0.1 to 32 ug/ml incubated for 12 hrs by multiplexed immunoassay; format: cell-based; settings: filed as agonist, dose 0.1-32 µg/ml; procedure, shortened: as §2
[18] = target: T1, TLR7 and TLR8 (Homo sapiens); assay: Agonist activity at human TLR7/8 expressed in human PBMC cells assessed as induction of INF-alpha regulated IP-10 production at 0.1 to 32 ug/ml incubated for 12 hrs by multiplexed immunoassay; format: cell-based; settings: filed as agonist, dose 0.1-32 µg/ml; procedure, shortened: as §2
[19] = Acute toxicity in BALB/c mouse assessed as mortality at 120 mg/kg, ip administered as single dose; format: organism-based; settings: in vivo
[20] = target: T1, TLR7 and TLR8 (Homo sapiens); assay: Agonist activity at human TLR7/8 expressed in human PBMC cells assessed as induction of TNF-alpha production at 0.1 to 32 ug/ml incubated for 12 hrs by multiplexed immunoassay; format: cell-based; settings: filed as agonist, dose 0.1-32 µg/ml; procedure, shortened: as §2
[21] = target: T1, TLR7 and TLR8 (Homo sapiens); assay: Agonist activity at human TLR7/8 expressed in human PBMC cells assessed as induction of IFN-alpha2 production at 0.1 to 32 ug/ml incubated for 12 hrs by multiplexed immunoassay; format: cell-based; settings: filed as agonist, dose 0.1-32 µg/ml; procedure, shortened: as §2
[22] = target: T1, TLR7 and TLR8 (Homo sapiens); assay: Agonist activity at human TLR7/8 expressed in human PBMC cells assessed as induction of IL-8 production at 0.1 to 32 ug/ml incubated for 12 hrs by multiplexed immunoassay; format: cell-based; settings: filed as agonist, dose 0.1-32 µg/ml; procedure, shortened: as §2
[23] = target: T1, TLR7 and TLR8 (Homo sapiens); assay: Agonist activity at human TLR7/8 expressed in human PBMC cells assessed as induction of MIP-1alpha production at 0.1 to 32 ug/ml incubated for 12 hrs by multiplexed immunoassay; format: cell-based; settings: filed as agonist, dose 0.1-32 µg/ml; procedure, shortened: as §2
[24] = Toxicity in BALB/c mouse implanted with mouse CT26 cells assessed as decrease in body weight at 25 ug, ip administered once a week in presence of anti-PD-1 antibodies for 23 days; format: organism-based; settings: in vivo, 552 h, dose 25 µg, time 23 day; procedure, shortened: as §1

CCCCNc1nc(N)nc2ccc(Cc3ccc(CN(C)C)cc3)nc12
Activity [1]: Non-Toxic
ECmax [2]: 0.1 µg/mL
Activity (CT26 [3]): Active
Activity (CT26 [4]): Active
Activity (CT26 [5]): inactive
ECmax [6]: 0.1 µg/mL
Activity (CT26 [7]): Active
ECmax [8]: 0.1 µg/mL
ECmax [9]: 0.1 µg/mL
TGI (CT26 [10]): >96.5%
Activity [11]: Toxic
ECmax [12]: 0.1 µg/mL
Activity (CT26 [13]): Active
Activity (CT26 [14]): Active
Activity (CT26 [15]): Active

COCCNc1nc(N)nc2ccc(Cc3ccc(CN(C)C)cc3)nc12
Activity [16]: Active
Activity [17]: Active
Activity [18]: Active
Activity [19]: Toxic
Activity [20]: Active
Activity [21]: Active
Activity [22]: Active
Activity [23]: Active
Activity [24]: Non-Toxic
